Assay outcomes: PubChem BioAssay, Sanford-Burnham Center for Chemical Genomics
FLuc act counter – FLuc activators, initial screening, artefact control for FLuc-dependent activation tests, biochemical, ATPlite luminescence; Luciferin 4-monooxygenase (Photinus pyralis), P08659; AID 1027, 2008; 200,000 tested, under 10 active; activation factor at 10 µM; ATPlite luciferase biochemical, 10 min; 0 = ATP-free wells, 1 = DMSO control;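 active = luciferase activation factor, scaled between plate controls, of at least 2 with compound at 10 µM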
Target sequence (P08659 whole entry, looked up): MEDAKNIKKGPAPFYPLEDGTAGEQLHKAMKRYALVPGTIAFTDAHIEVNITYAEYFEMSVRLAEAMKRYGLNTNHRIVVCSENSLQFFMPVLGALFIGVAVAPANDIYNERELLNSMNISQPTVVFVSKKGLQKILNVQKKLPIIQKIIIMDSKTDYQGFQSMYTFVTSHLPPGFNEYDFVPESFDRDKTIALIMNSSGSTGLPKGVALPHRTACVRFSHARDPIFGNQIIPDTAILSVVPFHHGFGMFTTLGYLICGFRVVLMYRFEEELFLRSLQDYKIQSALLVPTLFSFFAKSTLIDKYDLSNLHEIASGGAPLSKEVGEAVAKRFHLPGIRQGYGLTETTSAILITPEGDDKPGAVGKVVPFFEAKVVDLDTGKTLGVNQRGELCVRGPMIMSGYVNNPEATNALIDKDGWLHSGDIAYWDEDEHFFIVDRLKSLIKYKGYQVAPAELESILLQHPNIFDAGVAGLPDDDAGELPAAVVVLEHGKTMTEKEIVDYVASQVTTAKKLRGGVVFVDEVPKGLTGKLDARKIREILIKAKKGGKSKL
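Assay system: Luciferase/luciferin detection reagent, cell-free biochemical luciferase assay / Also added: ATP substrate / Schedule: 10 min at ambient temperature / Measured by: luminescence measurement of luciferase light output / Benchmarks: low control with PBS replacing ATP, high control enzyme plus ATP without compound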
PPC-1+TRAIL kill – compounds killing PPC-1 cancer cells with TRAIL present, primary screen, TRAIL potentiator project, ATPLite luminescence, uHTS; actives 0.41% (n = 220,000); cell killing (% activity), % at 4 µM or 5 µM; AID 1443, 2008; PPC-1 cells + TRAIL, ATPLite viability luminescence;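 active = cell killing above 50% in the first pass at 4 µM, then a duplicate retest at 5 µM averaging 50% or more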;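 note: plate controls were cells with TRAIL plus DMSO for no effect and medium-only wells lacking cells for full effect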
TRAIL sens C8 – viability loss with TRAIL in NB7+C8 cells, primary screen, TRAIL sensitizer project, cell-based, ATPlite luminescence. inhibition (viability loss, TRAIL sensitization), % at 10 µM. actives 1% (n = 360,000). AID 624354, 2012;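 active = compounds causing at least 50% loss of cell viability in the single-dose screen, relative to plate controls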
FLuc inh counter – firefly luciferase enzyme inhibitors, primary screen, artefact control for luciferase-based inhibitor screens, biochemical, luminescence, ATPLite; actives 1.5% (n = 200,000); inhibition, % at 10 µM; AID 1006, 2008; 10 min; Luciferin 4-monooxygenase (Photinus pyralis), P08659;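 active = inhibition above about 50% when tested at 10 µM, limit read from the data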
PPC-1 tox – cytotoxicity in PPC-1 cells, confirmation, cytotoxicity control for TRAIL apoptosis potentiator project, cell-based, ATP content luminescence. cytotoxicity, % at 5 µM. actives 50% (n = 1,200). shares compounds with PPC-1+TRAIL kill. PPC-1 viability, ATPlite luminescence, overnight;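 active = reconfirmed compounds whose average cytotoxicity reaches 50% or more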;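 note: 0% = DMSO-treated cells and 100% = wells holding medium but no cells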
The depositor's hits bear a star; . = no result given. The list is not random: actives were taken first. Their share in the collection is about 1.6%.

SMILES	FLuc act counter	PPC-1+TRAIL kill	TRAIL sens C8	FLuc inh counter	PPC-1 tox
ClCc1ncc(-c2ccc(Cl)cc2)o1	1.1	18	1	-7	17
Fc1ccc(CSc2nc3ccccc3[nH]2)cc1	0.5	33	45	49	28
CCOC(=O)c1nn(-c2ccc3c(c2)CCN3C(C)=O)cc1O	0.4	41	62*	61*	46
CC(C)CC1C(=O)N(Cc2cn(CCC3OCCO3)nn2)CCS(=O)(=O)N1Cc1ccc(-c2cccc(N(C)C)c2)cc1 (configuration not stated)	.	.	1	.	.
O=C(NCCNCCO)c1c(O)c2cccc3c2n(c1=O)CCC3	1	12	11	-1	10
O=C(CSC(=S)N1CCCC1)c1ccccc1	.	.	16	.	.
O=C(Nc1ccccn1)c1ccc2ccccc2n1	0.2	38	55*	84*	52*
CCN(CC)c1ccc(N=Cc2cc(Br)ccc2O)cc1	0.9	-1	-6	11	11
CS(=O)(=O)c1ccc2nc(NC(=O)c3ccco3)sc2c1	0.2	46	57*	77*	50
Oc1ccc(-n2cnnn2)cc1	1	17	-13	0	18
CCCC(C(=O)NNC(=O)c1cc(C)oc1C)c1ccccc1 (configuration not stated)	.	.	-11	.	.
ON=Cc1ccnc2ccccc12	.	.	-15	.	.
CC(=O)OC(Cn1nc(C)cc1C)c1ccccc1 (configuration not stated)	1.1	4	-1	-6	0
COc1ccc(/C=C/C(=O)c2c(O)cc(C)oc2=O)c(OC)c1	0	87*	89*	95*	86*
COc1ccc(CCNC(=O)c2ccc3ccccc3n2)cc1	.	.	-2	.	.
COc1ccc2c(C)c(Cl)c(=O)oc2c1	1.1	0	-8	-5	.
Clc1ccccc1CSc1ncccn1	1.1	13	-1	-7	17
CCc1cccc(CC)c1NC(=S)N(CCN(C)C)C(C)c1cccnc1 (configuration not stated)	1.1	2	-6	-8	.
Cc1cc(C)c(C(=O)CN2C(=O)NC3(CCCCCC3)C2=O)cc1C	1.1	8	4	-8	.
COc1cccc(/C=C/C(=O)c2c(O)cc(C)oc2=O)c1O	1	-18	11	5	.
Cc1ccc(-c2cc(=O)c3ccccc3[nH]2)cc1	0.7	22	35	28	.
O=C(Cc1ccc(Cl)cc1)NNC(=O)C1CC=CCC1C(=O)O (configuration not stated)	.	.	-4	.	.
C[C@H]1COc2cccc(N3CCSCC3)c2S(=O)(=O)N1	.	.	-3	.	.
On1onc2c3cc(-c4ccccc4)nc3ccc21	1	24	3	-5	18
COc1ccc(S(=O)(=O)Nc2ccccc2)cc1	.	.	22	.	.
SMILES	FLuc act counter	PPC-1+TRAIL kill	TRAIL sens C8	FLuc inh counter	PPC-1 tox
O=C(N/N=C/c1cccnc1)c1ccc2c(c1)OCCO2	0.1	55*	81*	91*	59*
Cc1cc(C(=O)Nc2ccc3ccccc3c2)oc1C	.	.	19	.	.
COc1ccc2nc(N=Nc3ccc(N(C)C)cc3)sc2c1	0.1	90*	94*	95*	90*
O=C(Nc1cccc(S(=O)(=O)C(F)F)c1)c1ccc(S(=O)(=O)N2CCOCC2)cc1	1.1	-4	21	-8	-6
COc1cc(/C=N/Nc2nn3cnnc3c3ccccc23)ccc1O	0.1	79*	78*	94*	77*
CCOc1cc(/C=N/Nc2nn3cnnc3c3ccccc23)ccc1O	.	56*	73*	.	59*
CCc1ccccc1N(CC(=O)Nc1cccc(N(C)S(C)(=O)=O)c1)S(C)(=O)=O	1	9	1	-4	18
O=S(=O)(NCCSc1ccccc1)c1ccc(F)cc1	1	-2	-5	-1	-3
CCN1C=CC(=C2C(=O)c3ccccc3C2=O)C=C1	0	96*	91*	98*	96*
C#CCOc1ccccc1CNC1CCN(Cc2ccccc2)CC1	.	.	4	.	.
Cc1ccccc1C(=O)NCC(=O)OCCOc1ccc(C(C)C)c(C)c1	.	.	15	.	.
Fc1ccc(CO/N=C/C2=C(Cl)c3ccccc3CC2)cc1	1	3	-6	-3	-5
CN(C(=O)c1ccco1)c1nnc(-c2ccc(F)cc2)s1	.	.	11	.	.
COc1ccc(-c2nc3ccccc3[nH]2)cc1	0.1	78*	79*	93*	77*
Cc1ccc(C)c(SCC(=O)Nc2cc(C)nn2-c2ccc(F)cc2)c1	1	19	.	-3	.
COc1cccc(NC(=O)Nc2nccc(C)n2)c1	0.2	56*	67*	82*	62*
CCCC(=O)Nc1ccc(-c2nc3cc(C)c(C)cc3o2)c(O)c1	1	15	3	-4	.
COc1ccc(C=NNc2nc3ccccc3s2)cc1	.	.	47	.	.
Cc1cc(NC(=O)CSc2ccc(-c3nc4cc(C)c(C)cc4[nH]3)cn2)no1	0.4	59*	43	61*	45
O=C(Nc1cccc2ccccc12)C12CC3CC(C1)CC(n1cnc([N+](=O)[O-])n1)(C3)C2	1.1	4	7	-8	14
CSc1ncc(S(=O)(=O)c2ccccc2)c(=O)[nH]1	1	10	-9	-2	.
Fc1ccc(Cn2c(-c3cscn3)nc3ccccc32)c(Cl)c1	1	-3	-10	-5	10
COc1ccc(/C=C/C2=NN(C)C(=O)CC2)cc1	0.2	53*	53*	81*	48
CC(C)(C)C1=C(C#N)C(c2cc3c(cc2Br)OCO3)C(C#N)=C(N)O1 (configuration not stated)	1	-10	-7	-2	4
Cc1ccccc1CNC(=O)C(C)Sc1ccccc1 (configuration not stated)	.	.	-6	.	.
SMILES	FLuc act counter	PPC-1+TRAIL kill	TRAIL sens C8	FLuc inh counter	PPC-1 tox
CCCOc1ccc(C(=O)C(c2ccccc2)N2CCOCC2)cc1 (configuration not stated)	1	0	-11	-2	14
O=c1[nH]c(/C=C/c2ccccn2)nc2ccccc12	.	.	30	.	.
CCC(c1nnnn1-c1ccc2c(c1)OCCO2)N1CCN(c2ccc(C(F)(F)F)cc2[N+](=O)[O-])CC1 (configuration not stated)	.	.	2	.	.
c1ccc(CSc2nc3ccccc3[nH]2)cc1	.	24	26	.	.
Nc1cccc(-c2nc3ccccc3s2)c1	0.2	36	51*	76*	39
OCc1ccc2c(c1)c(-c1ccc3c(c1)OCCO3)c(-c1ccccc1)n2-c1ccccc1	.	.	9	.	.
Cc1ccn2cc(-c3ccc(Br)cc3)nc2c1	.	82*	86*	.	83*
